The series in a line: Toxicity liver stage against HepG2, at 10uM. In kind it is cell-based. Also noted: test concentration 10 uM, cell line HepG2-A16-CD81EGFP. To be noted: human, HepG2-A16-CD81EGFP cells; read-out: INHIBITION
The method, boiled down: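 Uninfected HepG2-A16-CD81EGFP cells, 3 × 10^3 per well, 1536-well, plated on prespotted compound at 10 μM final, parasite-free screening media added to match infected plates; puromycin 10 μM positive, DMSO 0.5% negative; run in parallel with 48 h PbLuc assay at 37 °C, 5% CO2; viability by CellTiter-Glo luminescence, normalized to controls.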

For 72 molecules, cytotoxicity results are on record in ChEMBL document CHEMBL4513216, “Probing the Open Global Health Chemical Diversity Library for Multistage-Active Starting Points for Next-Generation Antimalarials” (ACS Infect Dis, 2020).

In the case of `O=C1CCCN1Cc1ncn2c1CN(C(=O)NC1CCCCC1)CCC2`, the cytotoxicity at 10 µM was -150%.

Turning to `CN(C)C(=O)CN1C[C@H]2CC[C@@H](C1)N(C(=O)CCCn1cncn1)C2`, the cytotoxicity at 10 µM turned out to be 0.612%. Turning to `CC(NC1(CNC(=O)OC(C)(C)C)CCOCC1)c1ccccc1` (configuration not stated), the cytotoxicity at 10 µM was 3.63%. In the case of `CCCC1SCCN1C(=O)c1ccc(-n2ncc(C#N)c2N)cc1` (configuration not stated), the cytotoxicity at 10 µM worked out at 9.15%. With `Cc1ccc(N2CCN(C(=O)[C@@H]3CCC(=O)N3)CC2=O)cc1`, the cytotoxicity at 10 µM is -4.18%. Then `O=C(Cc1csc(-c2ccco2)n1)N1CCN(c2ccccc2O)CC1`, with -10.7%; and `NC(=O)C1CCN(C(=O)c2ccc(Sc3ccccn3)cc2)CC1`, with 9.48%.

For `CCN1CCCC(O)(CN(C)Cc2ccccc2F)C1` (configuration not stated), the cytotoxicity at 10 µM was -6.43%. For the molecule `O=C(NCc1nnc2n1CCC2)c1ccc(C2CCCO2)s1` (configuration not stated), the cytotoxicity at 10 µM is -12.4%. Then `CC(C)(C)S(=O)(=O)CCNC1CSCCc2ccccc21` (configuration not stated), with -2.35%; and `NC(=O)CN1CCC(NC(=O)COc2ccc(Cl)c(Cl)c2)CC1`, with -8.7%. Then `Cn1cc(NC(=O)NCc2ccsc2)ccc1=O`, with -10.2%; and `CN1CCCc2cc(CNC(=O)c3cccnc3O)ccc21`, with -1.68%. `Cc1cccc(CN2CCN3C[C@H](Oc4cccnc4)C[C@H]3C2)n1`: the cytotoxicity at 10 µM came out at 6.61%. As to `Cc1nc(CNCC2CCCN2c2cccnn2)oc1C` (configuration not stated), the cytotoxicity at 10 µM is -3.31%. Then `CCc1noc(CN2CCN(C(=O)C3CC3)CC2)n1`, with -1.88%; and `O=C(NCCn1ccnc1)N1CCCN(Cc2cccs2)CC1`, with -29.7%; and `COc1cccc(C(=O)N2CCc3c(nc(N)[nH]c3=O)C2)c1OC`, with -9.91%. `CS(=O)(=O)NC(=O)c1ccn(-c2ccccc2Cl)n1`: the cytotoxicity at 10 µM was -4.27%. Then `CCc1cc(N2CC(N3CCCCC3C)C2)n2nccc2n1` (configuration not stated), with -4.85%.

Consider `CC(C)NC(=O)[C@H](C)NC(=O)N1CCN(c2ccc(Cl)cc2)CC1`, for which the cytotoxicity at 10 µM came to 0.592%. In the case of `Cc1cccc(C(=O)N2CCCC(c3noc(C)n3)C2)n1` (configuration not stated), the cytotoxicity at 10 µM was -19.9%.

As for `COCCN1CCN(C(=O)c2ccccc2C(C)=O)[C@H]2CS(=O)(=O)C[C@H]21`, the cytotoxicity at 10 µM was -5.95%. Consider `Cc1ccc(CN2C[C@@H]3COC[C@H](C(=O)N4CCCCO4)[C@@H]3C2)o1`, for which the cytotoxicity at 10 µM was 3.37%.

Regarding `Cc1nn(C)c2nc(N3CCCCC3c3nccs3)sc12` (configuration not stated), the cytotoxicity at 10 µM worked out at 10.2%. In the case of `COC(=O)c1ccc(C(=O)NCC2(O)CCOCC2)cc1`, the cytotoxicity at 10 µM was -5.08%.

In the case of `O=C(O)c1nnn(Cc2cccc(C(F)(F)F)c2)c1-c1cccnc1`, the cytotoxicity at 10 µM worked out at 6.46%. Then `CCN1CCN(c2ccc(C(=O)NC(C)C(=O)N(C)C)cc2)CC1` (configuration not stated), with -4.98%; and `CCC1CN(Cc2cccc(C(=O)N(C)C)c2)CCN1CCOC` (configuration not stated), with -2.99%; and `Cc1cnn(C2CCCN(C(=O)c3cc(-c4cccs4)n[nH]3)C2)c1` (configuration not stated), with -7.83%.

For the molecule `CC(=O)C(Cc1ccccc1)NC(=O)CSc1nncn1C` (configuration not stated), the cytotoxicity at 10 µM came out at 3.16%. On to `CC(C#N)CNC(=O)Nc1ccc(-c2ccc[nH]2)cc1` (configuration not stated), for which the cytotoxicity at 10 µM is 1.2%.

For `O=C(c1ccc(C(F)(F)F)nc1)N1CCCC(n2cncn2)C1` (configuration not stated), the cytotoxicity at 10 µM is -10.6%.

Consider `O=c1ccc(S(=O)(=O)N2CCCC2)cn1CC1CCCCO1` (configuration not stated), for which the cytotoxicity at 10 µM was -0.983%.

With `Fc1cccc(-c2nnn3c2COCC(CNCc2nccs2)C3)c1` (configuration not stated), the cytotoxicity at 10 µM was -112%. For `CN(C)CC(=O)N1CCC2(CCN(Cc3ccccn3)C2=O)C1` (configuration not stated), the cytotoxicity at 10 µM is 1.23%. For `COc1cccc(N2CCN(C(=O)CO)CC2=O)c1`, the cytotoxicity at 10 µM is 0.995%. Then `Cc1cc(C(=O)N2CCN(Cn3cc(Cl)cn3)CC2)on1`, with -6.81%; and `Cc1cc(NC(=O)N2CCN(c3cccs3)CC2)ccc1C(N)=O`, with -7.79%; and `COc1cccc(NC(=O)CC2Cn3ncnc3NC2=O)c1` (configuration not stated), with 4.4%. Then `CN1CCCn2c(nc(CNC(=O)c3nccn3C)cc2=O)C1`, with 4.68%; and `c1cnc(N2CCC3(CCCN(CC4CCCCC4)C3)C2)cn1` (configuration not stated), with -1.62%. Then `O=C1NCC(C(=O)N(Cc2cccc(Br)c2)C2CC2)N1` (configuration not stated), with 1.56%.

Take `O=C(NCC1CCCO1)c1csc(Cc2ccccc2)n1` (configuration not stated): the cytotoxicity at 10 µM was -110%.

For `CCOC(C)C(=O)N1CCCN(Cc2csc(CC)n2)CC1` (configuration not stated), the cytotoxicity at 10 µM was -13%. Then `COC(=O)c1cccn1C1CCN(S(=O)(=O)c2ccccc2)CC1`, with -11.1%; and `COc1cccc2c1ccn2CCNC(=O)C1CCC1`, with -3.54%; and `O=C(CCN1CCCC1C1CCCCC1)N1CCc2sccc2C1` (configuration not stated), with -11%.

As for `Cn1nccc1C(=O)NC(C)(C)c1noc(C(C)(C)C)n1`, the cytotoxicity at 10 µM is 8.22%. To `CC(Cn1ccnc1)NC(=O)C1(c2ccc(F)cc2)CCCC1` (configuration not stated) belongs -9.98%; to `CCCc1noc(CNc2cc(C[S+](C)[O-])ccc2Cl)n1` (configuration not stated), -5.18%; to `CC(C)(C)n1ncc2c1NC(=O)CC2c1ccsc1` (configuration not stated), 20.4%.

As to `CC(C)OCc1noc(C2CCCOC2)n1` (configuration not stated), the cytotoxicity at 10 µM turned out to be 5.31%.

For `N#Cc1ccc(CN2CCN(c3ccncc3Cl)CC2=O)cc1`, the cytotoxicity at 10 µM was 4.64%. With `CNc1cc2c(nn1)CCN(C(=O)c1cc(F)cc(F)c1)C2`, the cytotoxicity at 10 µM was -5.97%. Then `COc1cccc(N2CC3(CCN(c4ccncn4)C3)CC2=O)c1` (configuration not stated), with 8.61%; and `CCOc1ccccc1C(=O)N1CCCC1c1ncc2c(n1)CCNC2` (configuration not stated), with 8.3%; and `CN1CCC(NC(=O)c2cc(Cl)cc(Br)c2O)C1=O` (configuration not stated), with 4.84%.

With `O=C(NCc1nnc2n1CCC2)N(Cc1ccco1)C1CC1`, the cytotoxicity at 10 µM was -6.11%. To `O=C(CCNS(=O)(=O)c1ccccc1)NCc1ccoc1` belongs -0.886%; to `O=C(Nc1ccc(CCN2CCOCC2)cc1)C1CCCC1`, -16%; to `CCN1CCN(C(=O)c2ccn(C)c(=O)c2)CC1`, 8.66%. To `Cc1nc(C2CCCN(C(=O)c3ccc(Cl)cn3)C2)no1` (configuration not stated) belongs -10.4%; to `Cc1ccc([C@@]2(O)CC[C@@H]3CN(S(=O)(=O)C(C)C)C[C@@H]32)cc1`, -38.9%; to `COc1ccc(CN2C[C@H]3CC[C@@H](C2)N(Cc2snnc2C)C3)cc1`, -21.7%. Take `CN1C(=O)CCC12CCCN(C(=O)c1ccncc1F)C2` (configuration not stated): the cytotoxicity at 10 µM is 11%. Then `O=C(c1cccnc1)N1CCC2(CCN(C(=O)c3ccco3)CC2)C1`, with -91.6%. Take `Cc1cc(=O)[nH]c(-n2nc(C)c(CCC(=O)Nc3nc(C)cs3)c2C)n1`: the cytotoxicity at 10 µM is 5.61%. For the molecule `Cc1ccsc1C(Cc1ccccc1)NC(=O)CNC(=O)C1CC1` (configuration not stated), the cytotoxicity at 10 µM was 11.6%. Then `CC(=O)N1CCC(c2cncc(N3CCCC(O)C3)n2)CC1` (configuration not stated), with -1.47%; and `COc1ccc(NC(=O)NCC(O)c2ccc(F)cc2F)c(OC)c1` (configuration not stated), with 2.79%; and `Cc1cc(NC(=O)NCc2ccc(C)s2)no1`, with -5.29%.
